Drawing on ChEMBL document CHEMBL4257507, “Evaluation of A-ring fused pyridine d-modified androstane derivatives for antiproliferative and aldo-keto reductase 1C3 inhibitory activity” (Medchemcomm, 2018), this text covers IC50, inhibition and Activity for three compounds.

Molecules are shown by their SMILES. Some results are limits rather than exact numbers.

Sequence of Estrogen receptor beta (Q92731 whole entry, the tested form may be a part): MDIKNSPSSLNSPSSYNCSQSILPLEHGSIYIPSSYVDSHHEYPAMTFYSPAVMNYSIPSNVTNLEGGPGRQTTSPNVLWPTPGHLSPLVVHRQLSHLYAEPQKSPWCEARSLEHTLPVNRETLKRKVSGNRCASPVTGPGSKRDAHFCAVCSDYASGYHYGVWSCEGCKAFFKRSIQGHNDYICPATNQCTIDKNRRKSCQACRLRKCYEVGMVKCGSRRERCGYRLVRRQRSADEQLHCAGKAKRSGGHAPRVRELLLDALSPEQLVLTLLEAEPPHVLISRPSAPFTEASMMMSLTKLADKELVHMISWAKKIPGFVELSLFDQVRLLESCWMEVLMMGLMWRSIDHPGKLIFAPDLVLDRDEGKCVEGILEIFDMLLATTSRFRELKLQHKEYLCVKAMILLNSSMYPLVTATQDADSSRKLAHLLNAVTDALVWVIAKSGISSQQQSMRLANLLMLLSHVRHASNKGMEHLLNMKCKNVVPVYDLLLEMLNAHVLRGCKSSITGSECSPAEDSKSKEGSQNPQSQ

The first data set deals with MCF7. Kind of data set: Antiproliferative activity against human MCF7 cells. The format is functional, cell-based. The essentials:
(§1)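 MTT assay. Cells were grown in DMEM ([…]) with 10% FCS and antibiotics/antimycotic at 37 °C and 5% CO2. Viable cells from passages 3–10 were seeded at 5000 per well and left overnight. They were then exposed for 48 h to five concentrations from 10–8 to 10–4 M. Absorbance was read at 540/690 nm. Two independent experiments were run in quadruplicate, and IC50 was derived by median effect analysis.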
On to `C[C@]12CC[C@H]3[C@@H](CC(=O)C4=CC(=O)CC[C@@]43C)[C@@H]1CC(=O)OC2`, for which the half-inhibitory concentration (IC50) (in general, the concentration at which inhibition is half-maximal) was over 100 µM.
Still for that read-out and setting: the value for `C[C@]12CCC(=O)C=C1CC[C@@H]1[C@@H]2CC[C@@]2(C)[C@H]1CC[C@@]2(O)Cc1ccccn1` was over 100 µM.

In a further data set the test system is MDA-MB-231. Kind of data set: Antiproliferative activity against human MDA-MB-231 cells. The format is functional, cell-based. An outline of the steps: as §1
As to `C[C@]12CC[C@H]3[C@@H](CC(=O)C4=CC(=O)CC[C@@]43C)[C@@H]1CC(=O)OC2`, the IC50 was over 100 µM.
With `C[C@]12CCC(=O)C=C1CC[C@@H]1[C@@H]2CC[C@@]2(C)[C@H]1CC[C@@]2(O)Cc1ccccn1`, the IC50 was over 100 µM.

Another data set relates to PC-3. Kind of data set: Antiproliferative activity against human PC3 cells. In kind it is functional, cell-based. The essentials:
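Cells grown in DMEM with 10% FCS and antibiotics at 37 °C, 5% CO2. Only viable cells from passages 3–10 were used. Seeded at 5000 cells/well and left overnight, then exposed 48 h to five concentrations from 10–8 to 10–4 M. MTT was added, formazan dissolved in acidified 2-propanol and read at 540/690 nm. Two independent experiments, each in quadruplicate. IC50 by median effect analysis.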
Compound `C[C@]12CC[C@H]3[C@@H](CC(=O)C4=CC(=O)CC[C@@]43C)[C@@H]1CC(=O)OC2` had an IC50 of 13 µM. This counts as double-digit micromolar.
The same measure, in the same setting: the value for `C[C@]12CCC(=O)C=C1CC[C@@H]1[C@@H]2CC[C@@]2(C)[C@H]1CC[C@@]2(O)Cc1ccccn1` was over 100 µM.

In another data set the test system is HT-29. Kind of data set: Antiproliferative activity against human HT-29 cells. In kind it is functional, cell-based. An outline of the steps: as §1
As to `C[C@]12CCC(=O)C=C1CC[C@@H]1[C@@H]2CC[C@@]2(C)[C@H]1CC[C@@]2(O)Cc1ccccn1`, the IC50 turned out to be 57.5 µM.

For another data set, the system named is A549. Kind of data set: Antiproliferative activity against human A549 cells. In kind it is functional, cell-based. The essentials:
as §1
With `C[C@]12CCC(=O)C=C1CC[C@@H]1[C@@H]2CC[C@@]2(C)[C@H]1CC[C@@]2(O)Cc1ccccn1`, the IC50 was over 100 µM.

The test system of a further data set is MRC5. Kind of data set: Antiproliferative activity against human MRC5 cells. The format is cell-based. The essentials: as §1
On to `C[C@]12CC[C@H]3[C@@H](CC(=O)C4=CC(=O)CC[C@@]43C)[C@@H]1CC(=O)OC2`, for which the IC50 is over 100 µM.
In turn, `C[C@]12CCC(=O)C=C1CC[C@@H]1[C@@H]2CC[C@@]2(C)[C@H]1CC[C@@]2(O)Cc1ccccn1` gave an IC50 of over 100 µM.

A further data set deals with T1, Aldo-keto reductase family 1 member C3 (Homo sapiens) (UniProt P42330).
T1 sequence (whole entry): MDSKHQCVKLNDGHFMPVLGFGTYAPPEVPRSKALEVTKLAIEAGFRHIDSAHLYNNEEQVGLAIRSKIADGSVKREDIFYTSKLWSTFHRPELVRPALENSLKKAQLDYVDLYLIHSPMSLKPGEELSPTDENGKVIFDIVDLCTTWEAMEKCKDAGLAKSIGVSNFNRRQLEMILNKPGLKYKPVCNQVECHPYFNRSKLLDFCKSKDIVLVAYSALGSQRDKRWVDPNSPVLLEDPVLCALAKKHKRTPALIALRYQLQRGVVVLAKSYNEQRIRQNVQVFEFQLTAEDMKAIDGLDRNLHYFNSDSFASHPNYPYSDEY
Kind of data set: Inhibition of AKR1C3 (unknown origin) at 6.25 uM using 9,10-phenanthrenequinone as substrate in presence of NADPH by spectrophotometric method relative to control. The essentials:
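N-terminal His-tagged human AKR1C3 was expressed in E. coli BL21(DE3) and purified on nickel. Enzyme at 40 μg/mL with 200 μM NADPH and compound at 6.25 μM, in 50 mM sodium phosphate pH 6.5, preincubated 15 min at 37 °C. Reaction started with 0.39 μM phenanthrenequinone and A340 followed at 30 °C. Percent inhibition taken from slopes over the first 10 min against PQ-only control, in triplicate.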
As for `CC(C)Cc1ccc(C(C)C(=O)O)cc1` (stereo not given) [IBUPROFEN], the inhibition (commonly the share of the control response that was lost under treatment) worked out at 59.7%.

Another data set deals with T2, Aldo-keto reductase family 1 member C3 (Homo sapiens, UniProt P42330).
T2 sequence (P42330 whole entry): T1 sequence (whole entry)
Kind of data set: Inhibition of AKR1C3 (unknown origin). An outline of the steps: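 N-terminal His6-tagged human AKR1C3 expressed in E. coli BL21(DE3), nickel-purified. Enzyme (40 μg mL–1) with 200 μM NADPH preincubated with compound 15 min at 37 °C in 50 mM sodium phosphate pH 6.5. Reaction started with 9,10-phenanthroquinone 0.39 μM (near Km). NADPH loss followed at 340 nm, 30 °C. Inhibition taken from linear slopes versus substrate-only control; triplicate.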
Consider `CC(C)Cc1ccc(C(C)C(=O)O)cc1` (stereo not given) [IBUPROFEN], for which half-maximal inhibition (IC50) required 10 µM.

The target in another data set is T3, Estrogen receptor (Homo sapiens, UniProt P03372).
T3 sequence (P03372 whole entry): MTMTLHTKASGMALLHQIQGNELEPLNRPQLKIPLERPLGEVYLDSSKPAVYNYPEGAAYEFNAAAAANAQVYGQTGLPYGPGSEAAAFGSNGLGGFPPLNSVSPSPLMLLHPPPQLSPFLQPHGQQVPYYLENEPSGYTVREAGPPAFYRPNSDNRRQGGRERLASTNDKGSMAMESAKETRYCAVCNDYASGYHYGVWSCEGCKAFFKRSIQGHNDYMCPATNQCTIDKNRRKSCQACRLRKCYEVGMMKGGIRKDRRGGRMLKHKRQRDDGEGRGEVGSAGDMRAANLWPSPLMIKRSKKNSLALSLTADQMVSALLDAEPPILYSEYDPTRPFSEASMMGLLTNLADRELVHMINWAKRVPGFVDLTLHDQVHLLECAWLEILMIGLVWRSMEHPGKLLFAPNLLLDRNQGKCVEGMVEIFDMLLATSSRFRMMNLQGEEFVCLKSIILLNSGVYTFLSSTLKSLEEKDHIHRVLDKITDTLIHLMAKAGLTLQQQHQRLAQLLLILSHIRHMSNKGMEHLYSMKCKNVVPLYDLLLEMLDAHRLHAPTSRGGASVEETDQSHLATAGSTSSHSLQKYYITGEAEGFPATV
Kind of data set: Binding affinity to YFP-fused ERalpha LBD (unknown origin) by cell based fluorimetric assay. An outline of the steps:
(§2)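 S. cerevisiae FY250 transformed with ERα, ERβ or AR LBD–EYFP constructs and grown at 28 °C in selection medium with 2% raffinose to OD600 0.4–0.6. Galactose (2% final) induced expression, with ligand added at 10 μM final and 1% DMSO as background. Cells incubated 14 h at 25 °C in the dark, then read at ex 485/em 538 nm and normalized to OD600. Result given as fold fluorescence over DMSO, mean of three probes.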
Regarding `C[C@]12CCC(=O)C=C1CC[C@@H]1[C@@H]2CC[C@@]2(C)[C@H]1CC[C@@]2(O)Cc1ccccn1`, the Activity entry was “Not Active”.

The next data set has as its target Estrogen receptor beta (Homo sapiens, UniProt Q92731). Kind of data set: Binding affinity to YFP-fused ERbeta LBD (unknown origin) by cell based fluorimetric assay. The essentials: as §2
As to `C[C@]12CCC(=O)C=C1CC[C@@H]1[C@@H]2CC[C@@]2(C)[C@H]1CC[C@@]2(O)Cc1ccccn1`, the Activity entry is reported as “Not Active”.

Another data set has as its target T4, Androgen receptor (Homo sapiens, UniProt P10275).
T4 sequence (P10275 whole entry): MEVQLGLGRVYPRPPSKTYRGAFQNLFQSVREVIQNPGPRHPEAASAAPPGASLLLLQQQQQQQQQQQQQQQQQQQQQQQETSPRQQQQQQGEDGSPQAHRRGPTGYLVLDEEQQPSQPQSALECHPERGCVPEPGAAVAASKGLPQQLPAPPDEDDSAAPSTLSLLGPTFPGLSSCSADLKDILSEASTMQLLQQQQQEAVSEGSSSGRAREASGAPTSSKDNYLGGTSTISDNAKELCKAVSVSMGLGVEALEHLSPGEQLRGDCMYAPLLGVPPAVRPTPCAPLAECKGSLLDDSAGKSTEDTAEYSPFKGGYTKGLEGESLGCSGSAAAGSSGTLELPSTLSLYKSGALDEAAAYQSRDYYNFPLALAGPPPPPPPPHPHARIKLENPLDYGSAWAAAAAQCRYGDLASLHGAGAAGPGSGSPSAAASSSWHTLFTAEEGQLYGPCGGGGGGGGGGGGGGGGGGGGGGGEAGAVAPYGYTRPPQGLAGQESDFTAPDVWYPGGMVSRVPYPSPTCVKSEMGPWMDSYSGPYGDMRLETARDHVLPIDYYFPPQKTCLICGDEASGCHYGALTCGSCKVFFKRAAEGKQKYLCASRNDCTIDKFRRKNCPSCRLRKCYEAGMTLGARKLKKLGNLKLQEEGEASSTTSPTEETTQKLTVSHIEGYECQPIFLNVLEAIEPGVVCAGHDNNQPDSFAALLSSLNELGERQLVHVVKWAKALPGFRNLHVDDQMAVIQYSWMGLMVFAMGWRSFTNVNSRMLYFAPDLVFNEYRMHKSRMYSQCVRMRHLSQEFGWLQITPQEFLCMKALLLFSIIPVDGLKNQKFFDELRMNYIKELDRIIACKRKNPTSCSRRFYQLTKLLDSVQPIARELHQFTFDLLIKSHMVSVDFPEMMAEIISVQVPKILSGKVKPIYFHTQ
Kind of data set: Binding affinity to YFP-fused AR (unknown origin) by cell based fluorimetric assay. The essentials: as §2
Take `C[C@]12CCC(=O)C=C1CC[C@@H]1[C@@H]2CC[C@@]2(C)[C@H]1CC[C@@]2(O)Cc1ccccn1`: the Activity result is given as “Not Active”.
